From PubChem
hERG rescue: hERG rescue from dofetilide block, primary screen, cell-based, CHO-hERG, FluxOR thallium flux, dofetilide IC70 | dofetilide IC70 present | activation (rescue from dofetilide block), less the hit threshold, % at 10 µM | 0.51% of 310,000 active | AID 1511, 2009;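 active = activation above the mean of controls blocked by dofetilide plus 5 SD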;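 also: thallium influx through hERG after potassium depolarization seen as dye fluorescence rise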
KCNQ1 inh: inhibitors of human KCNQ1 channel, primary screen, cell-based, thallium flux, high-throughput | Potassium voltage-gated channel subfamily KQT member 1 (Homo sapiens), P51787 | CHO-K1 KCNQ1, FluxOR thallium flux fluorescence; hits give high values | B-score at 10 µM | 1.3% of 310,000 active | AID 2642, 2010;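 active = compounds whose thallium flux B-score, printed positive for inhibition, exceeds three library SD while starting fluorescence stays within three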;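 also: channel opened by potassium depolarization with thallium stimulus after 20 min compound exposure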
KCNK3 block: human KCNK3 channel inhibitors, primary screen, CHO cells, FluxOR thallium flux, B-score; Potassium channel subfamily K member 3 (Homo sapiens), O14649; FluxOR fluorescence; hits give low values; B-score at 10 µM; 0.84% of 340,000 active; AID 602410, 2012;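 active = B-score under library mean minus 4 SD, starting fluorescence ratio at most library mean plus 5 SD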;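 also: more negative B-score means stronger inhibition of thallium flux through KCNK3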
KCNQ1 pot: potentiators or activators of KCNQ1 channel, primary screen, cell-based, thallium flux, high-throughput; 0.35% of 310,000 active; AID 2648, 2010; Potassium voltage-gated channel subfamily KQT member 1 (Homo sapiens), P51787; CHO-K1 KCNQ1, thallium flux FluxOR fluorescence; hits give high values; B-score at 10 µM;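 active = fluorescence ratio B-score, a plate-corrected score, at least three library SD, with initial intensity B-score within 5 SD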
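System: Stable KCNQ1 CHO-K1 line | Incubation: 90 min dye loading and 20 min compound exposure, both at room temperature | Measure: Ratio B score | Medium: Assay buffer for compound exposure, DMSO matched across wells | Compound dosing: Single-concentration screen | Probe or stimulus: K+/Tl+ depolarizing stimulus | Measured by: Kinetic FluxOR fluorescence, 10 s baseline plus 110 s post-stimulus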
KCNK9 inh: KCNK9 potassium channel inhibitors, primary screen, HEK293 cells, thallium flux; FluxOR thallium flux fluorescence; hits give low values; AID 488922, 2010; 1.2% of 310,000 active; B-score at 10 µM; Potassium channel subfamily K member 9 (Homo sapiens), Q9NPC2;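 active = ratio B-score over 3 SD below the library mean, with starting fluorescence within 5 SD of its mean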;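 also: negative B-score means less thallium flux so channel inhibition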
KCNQ1 block val: KCNQ1 potassium channel inhibitors, confirmation, cell-based, Tl flux, duplicate; 93% of 1,600 active; shares compounds with KCNQ1 inh; inhibition, % at 10 µM; KCNQ1 cell line, FluxOR thallium flux fluorescence;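 active = primary screen active, with duplicate mean exceeding buffer control mean plus 3 SD of buffer wells, cut at about 28% in these data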
CHO Tl flux: thallium flux effects in parental CHO cells, counter-screen for KCNQ1 inhibitor project, cell-based, Tl flux. shares compounds with KCNQ1 inh. parental CHO-K1, FluxOR thallium flux fluorescence ratio; hits give low values; zero means no signal rise above baseline. fluorescence ratio (Tl flux) at 10 µM. 21% of 1,600 active;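 active = mean of duplicate thallium-flux fluorescence ratios in parental host cells more than 5 SD below the buffer control mean, cut at about 0.38 in these data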;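 also: ratio is peak minus minimum fluorescence divided by baseline fluorescence; actives read low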
KCNQ1 APC inh: KCNQ1 channel inhibitors, confirmation, orthogonal assay, cell-based, automated electrophysiology; shares compounds with KCNQ1 inh; KCNQ1-CHO cells, automated patch clamp current; calls only at 10 µM; 20% of 490 active; AID 624120, 2012;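 active = KCNQ1 current drop exceeding 3 SD of negative control wells, seen in both duplicate runs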;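 also: steady state current during a 2 s step from -80 to +40 mV; negative values mean current inhibition and positive values mean potentiation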
KCNQ2 inh: KCNQ2 channel inhibition, selectivity assay for KCNQ1 inhibitor project, cell-based; 71% of 1,600 active; KCNQ2 cells, FluxOR thallium flux fluorescence; shares compounds with KCNQ1 inh; inhibition, % at 10 µM;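 active = mean percent inhibition of the KCNQ2 thallium signal more than 5 SD above the buffer-only control wells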;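 also: KCNQ2 expressed in CHO cells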
KCNQ1 KCNE1 spec: KCNQ1/KCNE1 channel inhibition, selectivity assay for KCNQ1 inhibitor project, CHO-K1 cells, thallium flux, FluxOR; shares compounds with KCNQ1 inh; FluxOR thallium flux fluorescence; inhibition, % at 10 µM; 77% of 1,600 active; AID 652147, 2013;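 active = mean percent inhibition of duplicate wells above the buffer-only control mean plus 3 SD of those controls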
Hits are given with their value. A selection: hits, their analogues and other compounds. The true share with any hit is near 3.1%.

O=C(O)C1CC=CCC1C(=O)Nc1ccc2c(c1)CCC2 (centres undefined) was read as hERG rescue inactive, KCNQ1 inh 6, KCNK3 block inactive, KCNQ1 pot inactive, KCNK9 inh inactive, KCNQ1 block val inactive, CHO Tl flux inactive, KCNQ2 inh inactive and KCNQ1 KCNE1 spec inactive.
CSc1nsc(/C=C/Nc2ccc(C)cc2)c1C#N was read as hERG rescue inactive, KCNQ1 inh 7, KCNK3 block inactive, KCNQ1 pot inactive, KCNK9 inh inactive, KCNQ1 block val inactive, CHO Tl flux inactive, KCNQ2 inh inactive and KCNQ1 KCNE1 spec 57%.
Screening CN(CC(=O)Nc1ccccc1Cl)C(=O)COC(=O)c1nc(Cl)c(Cl)c(Cl)c1Cl returned hERG rescue inactive, KCNQ1 inh inactive, KCNK3 block inactive, KCNQ1 pot inactive and KCNK9 inh inactive.
`Cc1cc(Cl)c(OCCCNCc2ccccc2)c(Br)c1` gave hERG rescue inactive, KCNQ1 inh 6, KCNK3 block inactive, KCNQ1 pot inactive, KCNK9 inh inactive, KCNQ1 block val 37, CHO Tl flux inactive, KCNQ2 inh 73% and KCNQ1 KCNE1 spec inactive.
Screening O=C(Cc1nc2ccccc2[nH]1)c1ccc(Br)cc1 returned hERG rescue inactive, KCNQ1 inh 6, KCNK3 block inactive, KCNQ1 pot inactive, KCNK9 inh inactive, KCNQ1 block val 52, CHO Tl flux inactive, KCNQ2 inh 72% and KCNQ1 KCNE1 spec 51%.
COc1ccc(C(=O)c2sc3nc(C)cc(-c4cccs4)c3c2N)cc1OC was read as hERG rescue inactive, KCNQ1 inh 7, KCNK3 block inactive, KCNQ1 pot inactive, KCNK9 inh inactive, KCNQ1 block val 199, CHO Tl flux 0.2, KCNQ2 inh inactive and KCNQ1 KCNE1 spec inactive.
For O=C(Nc1ccccc1)Nc1cc(Cl)cc(Cl)c1 the results were hERG rescue inactive, KCNQ1 inh 10, KCNK3 block inactive, KCNQ1 pot inactive, KCNK9 inh inactive, KCNQ1 block val 28, CHO Tl flux inactive, KCNQ2 inh 78% and KCNQ1 KCNE1 spec inactive.
`CCCc1cc(C(=O)Nc2ccc(C(=O)c3ccc(C)cc3)cc2)n(C)n1` gave hERG rescue inactive, KCNQ1 inh 11, KCNK3 block inactive, KCNQ1 pot inactive, KCNK9 inh inactive, KCNQ1 block val 170, CHO Tl flux 0.36, KCNQ2 inh 140% and KCNQ1 KCNE1 spec active.
O=S(=O)(c1ccc2[nH]c3c(c2c1)CCCC3)N1CCCCC1 was read as hERG rescue inactive, KCNQ1 inh 9, KCNK3 block inactive, KCNQ1 pot inactive, KCNK9 inh inactive, KCNQ1 block val 88, CHO Tl flux inactive, KCNQ1 APC inh active, KCNQ2 inh 75% and KCNQ1 KCNE1 spec 110%.
For CCN(CC(=O)NC1CCS(=O)(=O)C1)c1ccc(S(=O)(=O)N(CC)CC)cc1[N+](=O)[O-] (centres undefined) the results were KCNK3 block inactive.
For Fc1ccc(-n2cc(-c3ccccc3)c3c(NN4CCOCC4)ncnc32)cc1 the results were hERG rescue inactive, KCNQ1 inh inactive, KCNK3 block inactive, KCNQ1 pot inactive and KCNK9 inh inactive.
For COc1ccc(CCNc2nc(N3CCCCC3)nc(N3CCCCC3)n2)cc1OC the results were hERG rescue inactive, KCNQ1 inh 6, KCNK3 block inactive, KCNQ1 pot inactive, KCNK9 inh inactive, KCNQ1 block val 106, CHO Tl flux 0.37, KCNQ2 inh 123% and KCNQ1 KCNE1 spec active.
Cc1cccc(-c2noc(CN(C)S(=O)(=O)c3cc(Cl)ccc3Cl)n2)c1 was read as hERG rescue inactive, KCNQ1 inh 8, KCNK3 block inactive, KCNQ1 pot inactive, KCNK9 inh -8, KCNQ1 block val active, CHO Tl flux 0.35, KCNQ2 inh inactive and KCNQ1 KCNE1 spec inactive.
CCOc1ccc(C2CC(c3cccc(OC)c3OC)n3nnnc3N2)cc1Cl (centres undefined) was read as hERG rescue inactive, KCNQ1 inh 7, KCNK3 block inactive, KCNQ1 pot inactive, KCNK9 inh inactive, KCNQ1 block val inactive, CHO Tl flux inactive, KCNQ2 inh 59% and KCNQ1 KCNE1 spec inactive.
Cn1c2ccccc2c(=O)c2ccc(C#CC3(O)CCCCC3)cc21 was read as hERG rescue inactive, KCNQ1 inh inactive, KCNK3 block inactive, KCNQ1 pot inactive and KCNK9 inh inactive.
`CN1CC(=O)N(CC(=O)Nc2cccc3ccccc23)C1=O` gave KCNK3 block inactive.
Screening O=C(NCc1ccccc1)C1CC(=O)N(C2CCCCC2)C1 (centres undefined) returned hERG rescue inactive, KCNQ1 inh inactive, KCNK3 block inactive, KCNQ1 pot inactive and KCNK9 inh inactive.
For COc1cc(OC)cc(C(=O)NC(=S)NCCc2ccccc2)c1 the results were hERG rescue inactive, KCNQ1 inh inactive, KCNK3 block inactive, KCNQ1 pot inactive and KCNK9 inh inactive.
CCOC(=O)c1c(NC(=O)CSc2nc3ccccc3o2)sc(C(C)=O)c1C was read as hERG rescue inactive, KCNQ1 inh 8, KCNK3 block inactive, KCNQ1 pot inactive, KCNK9 inh inactive, KCNQ1 block val 130, CHO Tl flux inactive, KCNQ1 APC inh inactive, KCNQ2 inh 108% and KCNQ1 KCNE1 spec 112%.
Cc1cc(Br)ccc1NC(=O)c1sc2ncnc(N3CCN(c4ccccn4)CC3)c2c1C was read as hERG rescue inactive, KCNQ1 inh 6, KCNK3 block inactive, KCNQ1 pot inactive, KCNK9 inh inactive, KCNQ1 block val 89, CHO Tl flux inactive, KCNQ1 APC inh inactive, KCNQ2 inh 104% and KCNQ1 KCNE1 spec 82%.
Cc1cc(C)n(C(=O)CN(C)S(=O)(=O)c2ccc([N+](=O)[O-])cc2)n1 was read as hERG rescue inactive, KCNQ1 inh inactive, KCNK3 block inactive, KCNQ1 pot inactive and KCNK9 inh inactive.
